FN deposit inh: fibronectin deposition inhibition. AH1F fibroblasts, Alexa488-fibronectin deposition fluorescence, overnight. inhibition, % at 12.6 µM. actives 0.086% (n = 350,000). AID 743247;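 active = mean inhibition across replicates of 30% or more, regardless of how many single replicates reach that level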
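Material: AH1F fibroblast monolayer depositing Alexa488-labelled fibronectin into matrix / Amount: 10000 AH1F cells per well / Signal: fluorescence 485/525 nm / Medium: DMEM, 2% serum / Compound: single dose, pinned / Incubation: 1 h cell adhesion before compound, then overnight fibronectin incubation / Reagent: Alexa488-FN, 24 nM final / Read-out: inhibition of fibronectin deposition signal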
SKKanGAS inh: inhibitors of SKKanGAS S. pyogenes growth in kanamycin (SK-promoter or general growth effect); BacTiter-Glo, 6 h; inhibition, % at 7.5 µM; actives 1.3% (n = 300,000);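 active = mean replicate score, as percent of positive control median, at least 50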;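 note: strain carries kanamycin resistance gene driven by streptokinase promoter and grows in 40 µg/ml kanamycin; loss of luminescence reflects streptokinase promoter inhibition or plain growth inhibition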
Rtt109 HAT inh: C. albicans Rtt109 histone acetyltransferase inhibition; Q5AAJ8; actives 0.16% (n = 330,000); purified Rtt109/Vps75, ThioGlo CoA-SH fluorescence, 4 h; inhibition, % at 34.9 µM;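 active = inhibition of at least 50% in every replicate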
Target sequence (Q5AAJ8 whole entry, looked up): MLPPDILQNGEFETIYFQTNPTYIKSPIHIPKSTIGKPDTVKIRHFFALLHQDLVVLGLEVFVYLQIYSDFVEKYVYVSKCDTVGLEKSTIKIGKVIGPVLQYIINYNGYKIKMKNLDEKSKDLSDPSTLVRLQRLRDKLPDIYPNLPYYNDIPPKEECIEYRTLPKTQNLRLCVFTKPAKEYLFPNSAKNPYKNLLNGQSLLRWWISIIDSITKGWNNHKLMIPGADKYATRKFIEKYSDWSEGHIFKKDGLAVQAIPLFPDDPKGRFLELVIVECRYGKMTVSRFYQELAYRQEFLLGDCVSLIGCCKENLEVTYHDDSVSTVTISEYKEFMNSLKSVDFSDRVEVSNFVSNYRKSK
PglD DTNB: PglD (C. jejuni) enzyme inhibition; purified PglD enzyme, DTNB colorimetric CoA detection; inhibition, % at 12.5 µM; actives 0.098% (n = 360,000); AID 602405; in the data active = inhibition above about 16%, passing the limit was not always enough
CSC inhib: cancer stem cell inhibition | inhibition, % at 7.5 µM | cancer stem cell-like cells viability, luminescence | AID 2717 | actives 1.1% (n = 300,000); in the data active = inhibition above about 75%; tested in HMLE shEcad cells
PfHsp90 set2: inhibits growth of yeast expressing Plasmodium falciparum Hsp90. S. cerevisiae expressing PfHsp90, BacTiter-Glo ATP, 48 h; yeast lacking PDR1 and PDR3 efflux regulators. inhibition, % at 9.4 µM. actives 0.32% (n = 310,000). AID 504621;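 active = every replicate shows inhibition above about 80%, whatever the replicate mean, limit read from the data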
Large screens that a line does not name were inactive. Most compounds without a hit are left out; they make up all but 1.7% or so of the library.

CC1(C)CCN2CCC(C)(C)c3c(O)ccc1c32	CSC inhib 131
Cc1cnc(NC(=O)Cc2ccccc2Cl)s1	none
Cc1ccccc1NCc1ccc([N+](=O)[O-])s1	CSC inhib 94
Cc1nc(NCc2ccco2)c2c(C)c(C)sc2n1	CSC inhib 98 (no result: FN deposit inh)
COc1ccc(NC(=O)c2cc(-c3ccccc3Cl)on2)cc1	none
O=C(Cc1ccccc1)Nn1c(O)c(/C=C2\C=Nc3ccccc32)sc1=S	SKKanGAS inh 50.1 (no result: PglD DTNB)
CC(=O)N(C)C[C@H]1Oc2ncc(-c3cncnc3)cc2C(=O)N([C@@H](C)CO)C[C@H]1C	none (no result: FN deposit inh, SKKanGAS inh, Rtt109 HAT inh, CSC inhib, PfHsp90 set2)
CC(C)(C)c1ccc(Oc2ccc(NC(=O)C3CC=CCC3C(=O)O)cc2)cc1 (stereo not drawn)	CSC inhib 80
O=C(O)c1cccc(NN=C2c3ccccc3-c3ccccc32)c1	PfHsp90 set2 106 (no result: FN deposit inh, PglD DTNB, CSC inhib)
Cc1ccc(N=C(NOCc2ccc(Cl)cc2Cl)c2nonc2N)c(C)c1	none (no result: FN deposit inh, PglD DTNB)
COc1ccc(OC)c(-c2csc(NC(=O)C3COc4ccccc4O3)n2)c1 (stereo not drawn)	none (no result: PglD DTNB)
Nc1nc(=S)c2[nH]cnc2[nH]1	CSC inhib 91.1 (no result: SKKanGAS inh)
CCOC(=O)C1=C(N)c2ccccc2CC1C1CCCC1 (stereo not drawn)	SKKanGAS inh 55
COc1ccc(C[C@@H]2OC3(C=CC(=O)C=C3)O[C@H]2Cc2ccc(OC)cc2)cc1	none (no result: FN deposit inh, SKKanGAS inh, PglD DTNB, CSC inhib)
CC(C)Cc1csc(NC(=O)c2ccc(Cl)cc2)c1C(=O)O	SKKanGAS inh 74
O=C(Nc1cccc(Cl)c1N1CCCC1)c1cccc(-c2cc3ccccc3oc2=O)c1	CSC inhib 84 (no result: PglD DTNB)
Cc1cccc(NC(=O)CN2C(=O)S/C(=C\c3ccc(-c4cccc(C(=O)O)c4C)o3)C2=O)c1	SKKanGAS inh inconclusive (no result: FN deposit inh, PglD DTNB)
COc1ccc([C@H]2Oc3cc(O)cc(O)c3C(=O)C2[C@@H]2C(=O)c3c(O)cc(O)cc3O[C@@H]2c2ccc(OC)cc2)cc1 (stereo partly drawn)	SKKanGAS inh 100, CSC inhib 142 (no result: Rtt109 HAT inh, PglD DTNB, PfHsp90 set2)
CNC[C@H]1OCCCC[C@@H](C)Oc2ccc(NC(=O)Nc3ccccc3)cc2C(=O)N([C@H](C)CO)C[C@@H]1C	none (no result: FN deposit inh, SKKanGAS inh, Rtt109 HAT inh, CSC inhib, PfHsp90 set2)
C[C@H](CO)N1C[C@H](C)[C@@H](CN(C)Cc2ccc(C(=O)O)cc2)OCCCC[C@H](C)Oc2ccc(NC(=O)c3ccncc3)cc2C1=O	none (no result: FN deposit inh, SKKanGAS inh, Rtt109 HAT inh, CSC inhib, PfHsp90 set2)
Cc1onc(-c2c(Cl)cccc2Cl)c1C(=O)NC1C(=O)N2C1SC(C)(C)C2C(=O)O (stereo not drawn)	SKKanGAS inh 79
N#Cc1cc(NC(=O)c2ccc(Cl)cc2)ccc1Sc1ccccc1	none (no result: SKKanGAS inh, Rtt109 HAT inh, CSC inhib, PfHsp90 set2)
CCCC(c1nnnn1CC1CCCO1)N1CCN(c2cc(Cl)ccc2C)CC1 (stereo not drawn)	CSC inhib 99 (no result: FN deposit inh)
O=C1/C(=C/c2cccnc2)SC(=S)N1CCc1ccccc1	none (no result: PglD DTNB)
Cc1ccc(S(=O)(=O)N[C@H]2CC[C@H](CC(=O)NCc3ccncn3)O[C@H]2CO)cc1	none (no result: SKKanGAS inh, Rtt109 HAT inh, CSC inhib, PfHsp90 set2)
COc1ccc(/C=N/NC(=O)c2cc(C34CC5CC(CC(C5)C3)C4)[nH]n2)cc1O	CSC inhib 97 (no result: FN deposit inh, PglD DTNB, PfHsp90 set2)
O=C(COc1cccc2cccnc12)Nc1nccs1	none
COc1cccc(-c2cc(C(=O)N/N=C/c3ccco3)c3ccccc3n2)c1	none
C/C=C/c1ccc([C@@H]2[C@@H](CNC(=O)CC)N(C(=O)COC)[C@H]2CO)cc1	none (no result: SKKanGAS inh, Rtt109 HAT inh, CSC inhib, PfHsp90 set2)
N#C[C@@H]1[C@H](c2ccccc2C2=CCCCC2)[C@@H](CO)N1C(=O)c1ccccn1	none (no result: SKKanGAS inh, Rtt109 HAT inh, PglD DTNB, CSC inhib, PfHsp90 set2)
Cc1[nH]c2ccccc2c1CC#N	none
COc1nc(Cl)cn(-c2ccc(C)cc2)c1=O	none (no result: PglD DTNB)
CC(C)C[C@@H](CO)N(Cc1ccccc1)S(=O)(=O)N(Cc1ccccc1)[C@H](CO)CC(C)C	CSC inhib 125 (no result: FN deposit inh, SKKanGAS inh)
O=C(Nc1cc(C(F)(F)F)ccc1N1CCCCC1)c1ccco1	none (no result: FN deposit inh)
CO[C@@H]1CN(C)C(=O)c2cc(NC(C)=O)ccc2OC[C@H](C)N(C(=O)C2CCOCC2)C[C@H]1C	none (no result: SKKanGAS inh, Rtt109 HAT inh, CSC inhib, PfHsp90 set2)
Fc1cccc(-c2cc3nc4c(c(N5CCOCC5)n3n2)CCCC4)c1	none (no result: PglD DTNB, PfHsp90 set2)
O=C1/C(=C/c2cccnc2)SC(=NCc2ccccc2)N1Cc1ccccc1	SKKanGAS inh 54 (no result: PglD DTNB, CSC inhib)

From PubChem BioAssay
